Assay results from ChEMBL document CHEMBL2331506, “Design, synthesis, antiviral and cytostatic evaluation of novel isoxazolidine nucleotide analogues with a carbamoyl linker” (Bioorg Med Chem, 2013).
pIC50: −log10 of the molar value. Calls of active or inactive are those of the source. How the calls were made is not given here.

Key:
[1] = test system: Human immunodeficiency virus 2; assay: Antiviral activity against Human immunodeficiency virus 2 ROD infected in human CEM cells assessed as reduction of virus-induced giant cell formation at 250 uM after 4 to 5 days; assay type: functional, organism-based; settings: CCRF-CEM
Procedure, shortened: (§1)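 CEM cells at 3 × 10^5 cells/mL were infected with HIV at 100 CCID50 per mL in the presence of compound dilutions. They were held 4–5 days at 37 °C in humidified CO2. Syncytium (giant cell) formation was scored microscopically, and EC50 was taken as the concentration inhibiting giant cell formation by 50%.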

MDCK = assay: Cytotoxicity against dog MDCK cells assessed as alteration of cell morphology up to 100 uM by microscopic analysis; assay type: cell-based, Canis lupus familiaris
Procedure, shortened: (§2)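 Uninfected host-cell cultures were exposed to compound and examined by microscopy. Cytotoxicity was expressed as the minimum cytotoxic concentration (MCC) causing a microscopically detectable alteration of normal cell morphology.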

[2] = test system: Human immunodeficiency virus 1; assay: Antiviral activity against Human immunodeficiency virus 1 3B infected in human CEM cells assessed as reduction of virus-induced giant cell formation at 250 uM after 4 to 5 days; assay type: functional, organism-based; settings: CCRF-CEM; procedure, shortened: as §1
Felid alphaherpesvirus 1 = assay: Antiviral activity against Feline herpes virus infected in cat CRFK cells assessed as reduction of virus-induced cytopathogenicity at 250 uM; assay type: functional, organism-based
Human alphaherpesvirus 2 = assay: Antiviral activity against Herpes simplex virus 2 G infected in human HEL cells assessed as reduction of virus-induced cytopathogenicity at 250 uM; assay type: functional, organism-based; settings: strain G
Procedure, shortened: (§3)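 Confluent monolayers (HEL fibroblasts, Vero, or HeLa cells as listed) were infected with 100 CCID50 of virus in the presence of varying compound concentrations. Virus-induced cytopathicity or plaque formation was scored once cytopathicity was complete in untreated infected controls. EC50 was taken as the concentration reducing cytopathogenicity or plaque formation by 50%.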

Feline coronavirus = assay: Antiviral activity against Feline coronavirus infected in cat CRFK cells assessed as reduction of virus-induced cytopathogenicity at 250 uM; assay type: functional, organism-based
[3] = test system: Mammalian orthoreovirus 1; assay: Antiviral activity against Reovirus 1 infected in african green monkey Vero cells assessed as reduction of virus-induced cytopathogenicity at 250 uM; assay type: functional, organism-based; procedure, shortened: as §3
Influenza A virus [4] = assay: Antiviral activity against Influenza A virus H1N1 infected in dog MDCK cells assessed as reduction of virus-induced cytopathogenicity at 250 uM; assay type: functional, organism-based
Procedure, shortened: (§4)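 Confluent cell monolayers were infected with 100 CCID50 of virus while exposed to varying compound concentrations. Cytopathicity was scored once it was complete in untreated infected controls. EC50 was taken as the concentration that reduced virus-induced cytopathogenicity by 50%.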

HeLa [5] = assay: Cytotoxicity against human HeLa cells assessed as alteration of cell morphology up to 100 uM by microscopic analysis; assay type: cell-based; procedure, shortened: as §2
Influenza A virus [6] = assay: Antiviral activity against Influenza A virus H3N2 infected in dog MDCK cells assessed as reduction of virus-induced cytopathogenicity at 250 uM; assay type: functional, organism-based; procedure, shortened: as §4
HEL = assay: Cytotoxicity against human HEL cells assessed as alteration of cell morphology up to 100 uM by microscopic analysis; assay type: cell-based; procedure, shortened: as §2
[7] = test system: Respiratory syncytial virus; assay: Antiviral activity against Respiratory syncytial virus long infected in human HeLa cells assessed as reduction of virus-induced cytopathogenicity at 250 uM; assay type: functional, organism-based; procedure, shortened: as §3
Coxsackievirus B4 = assay: Antiviral activity against Coxsackievirus B4 infected in african green monkey Vero cells assessed as reduction of virus-induced cytopathogenicity at 250 uM; assay type: functional, organism-based; procedure, shortened: as §3
Human alphaherpesvirus 1 [8] = assay: Antiviral activity against Herpes simplex virus 1 KOS infected in human HEL cells assessed as reduction of virus-induced cytopathogenicity at 250 uM; assay type: functional, organism-based; procedure, shortened: as §3
Punta Toro virus = assay: Antiviral activity against Punta Toro virus infected in african green monkey Vero cells assessed as reduction of virus-induced cytopathogenicity at 250 uM; assay type: functional, organism-based; procedure, shortened: as §3
Sindbis virus = assay: Antiviral activity against Sindbis virus infected in african green monkey Vero cells assessed as reduction of virus-induced cytopathogenicity at 250 uM; assay type: functional, organism-based; procedure, shortened: as §3
Human alphaherpesvirus 1 [9] = assay: Antiviral activity against thymidine kinase-deficient, ACV-resistant Herpes simplex virus 1 KOS infected in human HEL cells assessed as reduction of virus-induced cytopathogenicity at 250 uM; assay type: functional, organism-based; procedure, shortened: as §4
Influenza B virus = assay: Antiviral activity against Influenza B virus infected in dog MDCK cells assessed as reduction of virus-induced cytopathogenicity at 250 uM; assay type: functional, organism-based; procedure, shortened: as §4
[10] = Cytotoxicity against cat CRFK cells assessed as alteration of cell morphology up to 100 uM by microscopic analysis; assay type: cell-based, Felis catus; procedure, shortened: as §2
[11] = test system: Vesicular stomatitis virus; assay: Antiviral activity against Vesicular stomatitis virus infected in human HeLa cells assessed as reduction of virus-induced cytopathogenicity at 250 uM; assay type: functional, organism-based; procedure, shortened: as §4
Human respirovirus 3 = assay: Antiviral activity against Parainfluenza virus 3 infected in african green monkey Vero cells assessed as reduction of virus-induced cytopathogenicity at 250 uM; assay type: functional, organism-based; procedure, shortened: as §3
L1210 = assay: Cytostatic activity against mouse L1210 cells assessed as inhibition of cell proliferation after 48 hrs by Coulter counter analysis; assay type: functional, cell-based; settings: L1210, 48 h
Procedure, shortened: (§5)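 Each well received (5–7.5) × 10^4 tumor cells plus compound. L1210 cells grew 48 h and CEM and HeLa cells grew 72 h, at 37 °C in humidified CO2. Cells were then counted electronically, and IC50 was taken as the concentration inhibiting proliferation by 50%.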

HeLa [12] = assay: Cytostatic activity against human HeLa cells assessed as inhibition of cell proliferation after 72 hrs by Coulter counter analysis; assay type: functional, cell-based; procedure, shortened: as §5
[13] = test system: Vesicular stomatitis virus; assay: Antiviral activity against Vesicular stomatitis virus infected in human HEL cells assessed as reduction of virus-induced cytopathogenicity at 250 uM; assay type: functional, organism-based; procedure, shortened: as §4
CCRF-CEM = assay: Cytostatic activity against human CEM cells assessed as inhibition of cell proliferation after 72 hrs by Coulter counter analysis; assay type: functional, cell-based; procedure, shortened: as §5
Vero = assay: Cytotoxicity against african green monkey Vero cells assessed as alteration of cell morphology up to 100 uM by microscopic analysis; assay type: cell-based; settings: chlorocebus sabaeus; procedure, shortened: as §2

Compound | inhibition [1] | Activity (MDCK) | inhibition [2] | inhibition (Felid alphaherpesvirus 1) | inhibition (Human alphaherpesvirus 2) | inhibition (Feline coronavirus) | inhibition [3] | inhibition (Influenza A virus [4]) | Activity (HeLa [5]) | inhibition (Influenza A virus [6]) | Activity (HEL) | inhibition [7] | inhibition (Coxsackievirus B4) | inhibition (Human alphaherpesvirus 1 [8]) | inhibition (Punta Toro virus) | inhibition (Sindbis virus) | inhibition (Human alphaherpesvirus 1 [9]) | inhibition (Influenza B virus) | Activity [10] | inhibition [11] | other results
CCOP(=O)(OCC)[C@H]1C[C@H](C(=O)Nc2ccc(C(C)=O)cc2)ON1C (mixture of isomers) | inactive | Non-toxic | inactive | inactive | inactive | inactive | inactive | inactive | Non-toxic | inactive | Non-toxic | inactive | inactive | inactive | inactive | inactive | inactive | inactive | Non-toxic | inactive | inhibition (Human respirovirus 3): inactive; pIC50 (L1210): < 3.60; pIC50 (HeLa [12]): < 3.60; inhibition [13]: inactive; pIC50 (CCRF-CEM): < 3.60; Activity (Vero): Non-toxic
CCOP(=O)(OCC)[C@@H]1C[C@H](C(=O)Nc2ccc(Cl)cc2)ON1C (mixture of isomers) | inactive | Non-toxic | inactive | inactive | inactive | inactive | inactive | inactive | Non-toxic | inactive | Non-toxic | inactive | inactive | inactive | inactive | inactive | inactive | inactive | Non-toxic | inactive | inhibition (Human respirovirus 3): inactive; pIC50 (L1210): 3.77; pIC50 (HeLa [12]): < 3.60; inhibition [13]: inactive; pIC50 (CCRF-CEM): ≤ 3.60; Activity (Vero): Non-toxic
CCOP(=O)(OCC)[C@@H]1C[C@H](C(=O)Nc2cccc(F)c2)ON1C (mixture of isomers) | inactive | Non-toxic | inactive | inactive | inactive | inactive | inactive | inactive | Non-toxic | inactive | Non-toxic | inactive | inactive | inactive | inactive | inactive | inactive | inactive | Non-toxic | inactive | inhibition (Human respirovirus 3): inactive; pIC50 (L1210): 3.64; pIC50 (HeLa [12]): ≤ 3.60; inhibition [13]: inactive; pIC50 (CCRF-CEM): ≤ 3.60; Activity (Vero): Non-toxic
CCOP(=O)(OCC)[C@H]1C[C@H](C(=O)Nc2ccc(Cl)cc2)ON1C (relative stereo) | inactive | Non-toxic | inactive | inactive | inactive | inactive | inactive | inactive | Non-toxic | inactive | Non-toxic | inactive | inactive | inactive | inactive | inactive | inactive | inactive | Non-toxic | inactive | inhibition (Human respirovirus 3): inactive; pIC50 (L1210): < 3.60; pIC50 (HeLa [12]): ≤ 3.60; inhibition [13]: inactive; pIC50 (CCRF-CEM): < 3.60; Activity (Vero): Non-toxic
